Assay outcomes: PubChem BioAssay, Broad Institute
Most compounds without a hit are left out; they make up all but 2.6% or so of the library.
E-selectin induc: E-selectin induction in HUVECs, primary screen, imaging, HUVEC, immunofluorescence imaging, single point | activation, % at 7.58 µM | normalized: neutral wells 0, TNF-alpha wells 100 | 260,000 tested, 0.37% active | P16581 | AID 686992, 2013;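 active = mean E-selectin-positive cell signal at least 10% of the positive control, reached in at least 60% of replicates, without over 20% cell loss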
Target sequence (P16581 whole entry, looked up): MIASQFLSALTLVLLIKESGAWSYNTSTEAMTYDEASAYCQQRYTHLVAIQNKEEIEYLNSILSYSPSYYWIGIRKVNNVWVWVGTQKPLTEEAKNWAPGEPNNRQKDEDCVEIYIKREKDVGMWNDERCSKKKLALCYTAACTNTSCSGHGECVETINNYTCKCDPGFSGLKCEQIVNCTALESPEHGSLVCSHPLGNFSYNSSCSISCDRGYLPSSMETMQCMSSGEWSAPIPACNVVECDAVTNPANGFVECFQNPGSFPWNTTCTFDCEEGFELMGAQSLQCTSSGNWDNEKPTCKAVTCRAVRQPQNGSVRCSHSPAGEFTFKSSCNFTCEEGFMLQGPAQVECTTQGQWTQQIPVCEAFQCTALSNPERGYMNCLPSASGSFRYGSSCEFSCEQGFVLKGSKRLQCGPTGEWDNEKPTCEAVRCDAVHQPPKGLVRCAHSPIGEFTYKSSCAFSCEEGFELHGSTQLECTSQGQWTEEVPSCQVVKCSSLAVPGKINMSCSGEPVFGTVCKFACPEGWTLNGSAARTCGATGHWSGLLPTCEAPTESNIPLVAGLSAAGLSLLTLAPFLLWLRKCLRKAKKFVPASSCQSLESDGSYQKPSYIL
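Assay system: HUVEC primary endothelial cells. Input: 3,000 HUVEC seeded per well. Doses: one compound dose added by pin transfer. Read-out basis: % PE-positive cells. Benchmarks: TNF-alpha high, DMSO low. Detection: immunofluorescence imaging. Buffer or medium: EGM-2, gelatin.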
miR-122 sensor: miR-122 Renilla sensor signal increase in Huh7, primary screen, miR-122 inhibitor project, cell-based, single point, plate reader. Huh7 miR-122 Renilla luciferase sensor, 48 h; neutral wells = 0, positive control = 100. activation (reporter increase), % at 12.5 µM. 340,000 tested, 0.3% active. AID 602342, 2012;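 active = mean replicate activation score at least 90 and every replicate individually at or above 90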;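 note: higher luciferase means less miR-122 activity so hits act as miR-122 inhibitors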
DENV2 CPE rescue: inhibitors of DENV2 cytopathic effect, primary screen, cell-based, plate reader, single concentration. DENV2-infected cells, cytopathic effect rescue. CPE inhibition, % at 9.99 µM. 350,000 tested, 1.7% active. AID 651640, 2012; in the data active = CPE inhibition above about 20%, passing the limit was not always enough; tested in BHK-21 cells
CFTR F508del cor: F508del CFTR correction, initial screen, CFBE line, single point; CFBE cells, YFP halide quenching; stimulated with forskolin plus potentiator P3; % fluorescence drop versus neutral controls; activity (quench increase), % at 7.58 µM; 350,000 tested, 0.36% active; AID 720511, 2013;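 active = mean added fluorescence quench of at least 8% versus neutral control, with both replicates also reaching 8%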;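 note: cells transiently co-express mutant CFTR-F508del with the halide-sensitive YFP; corrector assay measuring rescue of mutant channel to the surface after 24 h compound exposure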
INS-1E GSIS act: GLuc luminescence reporter in INS-1E cells, primary screen for activators of glucose-dependent secretion of insulin; INS-1E GLuc reporter insulin secretion, 2-3 h; activation, % at 16.6 µM; 370,000 tested, 0.61% active;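 active = lowest replicate activation of at least 40%, so every replicate reaches that level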
ERAP1 HTS inh: human ERAP1 aminopeptidase inhibitors, primary screen, biochemical, single point, plate reader; Endoplasmic reticulum aminopeptidase 1 (Homo sapiens), Q9NZ08; recombinant ERAP1, Leu-AMC fluorescence, 60 min; inhibition, % at 10.7 µM; 340,000 tested, 0.15% active;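 active = mean replicate inhibition of at least 30%, or all replicates individually reaching that 30% level; inactive = mean below 30% and not every replicate reaching it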
Large screens that a line does not name were inactive; ! = a repeat was not active.

O=C(C1=C[C@@H](c2ccccc2)C[C@@H](OCCCCO)O1)N1CCN(Cc2ccc3c(c2)OCO3)CC1	DENV2 CPE rescue 21.3!
CC1(C(=O)NS(=O)(=O)c2cccc(Cl)c2)CCN1C(=O)COc1ccc(Cl)cc1 (stereo not drawn)	DENV2 CPE rescue 85.5 (no result: miR-122 sensor, INS-1E GSIS act)
COc1ccc(-n2c(SCC(=O)c3c(N)n(C)c(=O)n(C)c3=O)nc3ccccc32)cc1	none (no result: E-selectin induc, DENV2 CPE rescue, CFTR F508del cor, INS-1E GSIS act, ERAP1 HTS inh)
Nc1c(/C=C2/C=CC(=O)C(O)=C2)c(=O)nc2sc(CC(=O)N3CCCC3)nn12	none (no result: E-selectin induc)
Cc1ccc(S(=O)(=O)N(CC(=O)NCc2ccccc2Cl)C(=O)N2CCN(C)CC2)cc1	none
C[C@@H]1CN([C@H](C)CO)C(=O)c2cc(NC(=O)Nc3ccc(F)cc3)ccc2O[C@@H](C)CCCCO[C@@H]1CN(C)S(=O)(=O)c1cccs1	DENV2 CPE rescue 20.8
O=C(CSc1nc(=O)n2ccccc2n1)N1N=C(c2cccs2)CC1c1ccc(F)cc1 (stereo not drawn)	DENV2 CPE rescue 59.5
C[C@H](CO)N1C[C@H](C)[C@@H](CN(C)S(=O)(=O)c2ccccc2)Oc2ccc(NC(=O)Cn3cnnn3)cc2C1=O	none
C[C@@H]1CN([C@H](C)CO)C(=O)Cc2cc(NC(=O)c3ccncc3)ccc2O[C@H]1CN(C)Cc1ccc(C(=O)Nc2ccccc2N)cc1	none (no result: miR-122 sensor)
COC(=O)C1=C(C)N(Cc2cccc(C(F)(F)F)c2)C(=NCC2CC2)NC1c1cccc(Cl)c1 (stereo not drawn)	none (no result: miR-122 sensor, INS-1E GSIS act)
COc1ccc(NC(=O)N(C)C[C@@H]2Oc3ncc(-c4cccnc4)cc3C(=O)N([C@H](C)CO)C[C@@H]2C)cc1	none (no result: E-selectin induc)
COc1ccc2c3c(n(C)c2c1)[C@H](CO)N(CC1CC1)CC31CCN(C(=O)c2ccc3c(c2)OCO3)CC1	none (no result: miR-122 sensor, ERAP1 HTS inh)
C[C@H](CO)N1C[C@H](C)[C@@H](CN(C)C(=O)C2CCCCC2)Oc2ncc(-c3ccncc3)cc2C1=O	none
COc1ccc(S(=O)(=O)Nc2ccc3c(c2)C(=O)N([C@@H](C)CO)C[C@@H](C)[C@H](CN(C)C(=O)Cc2ccccc2)OCCCC[C@H](C)O3)cc1	DENV2 CPE rescue 24
C[C@H](CO)N1C[C@H](C)[C@@H](CN(C)S(=O)(=O)c2cccs2)Oc2ccc(NC(=O)CCN3CCOCC3)cc2C1=O	E-selectin induc 62.9
C[C@H](CO)N1C[C@H](C)[C@H](CN(C)Cc2ccc3c(c2)OCO3)OCCCC[C@H](C)Oc2ccc(NS(=O)(=O)c3ccc(Cl)cc3)cc2C1=O	none (no result: E-selectin induc)
C[C@H]1CN([C@@H](C)CO)C(=O)c2cccc(NC(=O)C3CCCCC3)c2O[C@@H]1CN(C)Cc1ccccc1	none
COc1ccc(-c2cn(CC[C@@H]3CC[C@H](NC(=O)Nc4ccc(F)cc4)[C@H](CO)O3)nn2)cc1	DENV2 CPE rescue 95 (no result: miR-122 sensor)
COc1ccccc1NC(=O)N1C[C@H]2[C@@H](c3ccccc31)[C@H](CO)N2C(C)=O	DENV2 CPE rescue 20
CN(C(=O)COC(=O)c1ccc(S(=O)(=O)N2CCOCC2)cc1)c1ccccc1	DENV2 CPE rescue 81
CSc1nc(-c2ccccc2)[nH]c(=S)c1C(C)=O	none (no result: E-selectin induc, DENV2 CPE rescue, CFTR F508del cor, INS-1E GSIS act, ERAP1 HTS inh)
Cc1ccc(C)c(NC(=O)CN2C(=O)C3CC=CCC3C2=O)c1 (stereo not drawn)	DENV2 CPE rescue 44.8
COc1ccc(C(=O)Nc2nnc(-c3ccco3)s2)cc1	INS-1E GSIS act 52 (no result: E-selectin induc, DENV2 CPE rescue, CFTR F508del cor, ERAP1 HTS inh)
COc1cccc(C(=O)Nc2ccc(C(=O)O)cc2)c1	miR-122 sensor 112.7 (no result: E-selectin induc, DENV2 CPE rescue, CFTR F508del cor, ERAP1 HTS inh)
O=C(CN1CCOCC1)NCC[C@@H]1CC[C@@H](NC(=O)Nc2ccc(F)cc2)[C@@H](CO)O1	DENV2 CPE rescue 24 (no result: miR-122 sensor)
CN(C)C(=S)Nc1ccc(Cl)cc1	none (no result: INS-1E GSIS act, ERAP1 HTS inh)
C[C@@H]1CN([C@@H](C)CO)C(=O)Cc2cc(NC(=O)CCCN(C)C)ccc2O[C@@H]1CN(C)S(=O)(=O)c1ccc(Cl)cc1	none (no result: miR-122 sensor)
CCOc1ccc(C2=CC(=O)C[C@H](c3ccc(OC)cc3)C2)cc1	DENV2 CPE rescue 26.0 (no result: miR-122 sensor)
CN(C)C(=O)C[C@@H]1C=C[C@@H](NC(=O)C2CC2)[C@H](CO)O1	none (no result: miR-122 sensor)
C[C@@H]1CCCCO[C@@H](CN(C)S(C)(=O)=O)[C@@H](C)CN([C@@H](C)CO)C(=O)c2cc(NS(=O)(=O)c3ccc(F)cc3)ccc2O1	none
C/C=C/c1ccc2c(c1)O[C@H](CN(C)C(=O)C1CC1)[C@@H](C)CN([C@H](C)CO)S2(=O)=O	none (no result: DENV2 CPE rescue, ERAP1 HTS inh)
O=C(C1=C[C@@H](c2ccc3c(c2)OCO3)C[C@@H](OCCCCO)O1)N1CCN(Cc2ccc3c(c2)OCO3)CC1	none
Cc1nnc(SCC(=O)NC2CCCc3ccccc32)n1-c1ccccc1 (stereo not drawn)	DENV2 CPE rescue 83.4 (no result: E-selectin induc, miR-122 sensor)
